Active and inactive are the calls of the source. No cut-off for these calls is given here.
Tests used:
[1] = tested on: FRTL-5; assay: Antiproliferative activity against FRTL5 cell line; format: functional, cell-based; settings: Rattus norvegicus
Procedure, shortened: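 FRTL-5 rat thyroid cells were grown in Coon's modified Ham F12 with 5% calf serum plus six hormones, including TSH 1 × 10^-10 M. Cells were seeded at ~10% confluency and attached for 24 h. Compounds in DMSO were applied for 24 h at 37 °C in 5% CO2, then washed out, followed by 48 h culture. SRB read-out, %T/C; IC50 from dose/effect curve; vehicle controls.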

[2] = tested on: MCF7; assay: Antiproliferative activity against MCF7 cell line; format: functional, cell-based; settings: Homo sapiens
Procedure, shortened: (§1)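 Monolayers in RPMI-1640 with 10% FBS, seeded ~10% confluent and allowed 24 h recovery. Compounds in DMSO at varying concentrations for 24 h (37 °C, 5% CO2), then washout and 48 h further growth. Viability by sulforhodamine B; %T/C relative to vehicle-treated controls; 50% growth-inhibitory concentration taken from dose/effect curve.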

[3] = tested on: T47D; assay: Antiproliferative activity against T47D cell line; format: functional, cell-based; settings: Homo sapiens; procedure, shortened: as §1
[4] = Inhibitory activity against farnesyl transferase
[5] = tested on: LoVo; assay: Antiproliferative activity against LoVo cell line; format: functional, cell-based; settings: Homo sapiens; procedure, shortened: as §1
[6] = tested on: MDA-MB-231; assay: Antiproliferative activity against MDA-MB-231 cell line; format: functional, cell-based; settings: Homo sapiens; procedure, shortened: as §1
[7] = tested on: NIH3T3; assay: Antiproliferative activity against NIH3T3 cell line; format: functional, cell-based; settings: Mus musculus
Procedure, shortened: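 NIH3T3 fibroblasts were grown in DMEM with 10% calf serum and seeded at ~10% confluency with 24 h attachment. A range of compound concentrations in DMSO was applied for 24 h at 37 °C in 5% CO2, then washed off, followed by 48 h further incubation. Growth by sulforhodamine B; %T/C versus vehicle; IC50 from dose/effect curve.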

[8] = tested on: MCF10; assay: Antiproliferative activity against MCF10 cell line; format: functional, cell-based; settings: Homo sapiens

In the case of `CSCC[C@H](NC(=O)[C@@H](Cc1ccc(O)cc1C)NC(=O)[C@@H](NC(=O)[C@@H](N)CS)C(C)C)C(=O)O`, the Activity [1] is reported as “inactive”, the Activity [2] is reported as “inactive” and the Activity [3] is reported as “inactive”. The IC50 [4] was 11.4 µM, the Activity [5] was “inactive” and the Activity [6] was “inactive”. For the same compound, the Activity [7] was “inactive” and the Activity [8] was “inactive”.

Work on `CSCC[C@H](NC(=O)[C@@H](Cc1cc(C)c(O)cc1C)NC(=O)[C@@H](NC(=O)[C@H](CS)NC=O)C(C)C)C(=O)O` yielded an IC50 [4] of 10.2 µM.

For `COC(=O)[C@H](CCSC)NC(=O)[C@H](Cc1ccc(O)c(C)c1C)NC(=O)[C@@H](NC(=O)[C@@H](N)CS)C(C)C`, the IC50 [2] was 65 µM, the IC50 [3] was 90 µM and the IC50 [4] was 20.4 µM. For the same compound, the IC50 [5] was 9.1 µM and the IC50 [6] was 83 µM.

For `CSCC[C@H](NC(=O)[C@H](Cc1ccc(O)c(C)c1C)NC(=O)[C@@H](NC(=O)[C@H](CS)NC=O)C(C)C)C(=O)O`, the IC50 [3] was 100 µM, the IC50 [4] was 10.3 µM and the IC50 [6] was 100 µM.

Compound `CSCC[C@H](NC(=O)[C@H](Cc1cc(C)c(O)cc1C)NC(=O)[C@@H](NC(=O)[C@H](CS)NC=O)C(C)C)C(=O)O` has an IC50 [4] of 5.5 µM.

In the case of `CSCC[C@H](NC(=O)[C@@H](Cc1cc(C)c(O)cc1C)NC(=O)[C@@H](NC(=O)[C@@H](N)CS)C(C)C)C(=O)O`, the Activity [1] is reported as “inactive”, the Activity [2] is reported as “inactive” and the Activity [3] is reported as “inactive”. For the same compound, the IC50 [4] was 10.5 µM, the Activity [5] was “inactive” and the Activity [6] was “inactive”. For the same compound, the Activity [7] was “inactive” and the Activity [8] was “inactive”.

For `CSCC[C@H](NC(=O)[C@H](Cc1cc(C)c(O)cc1C)NC(=O)[C@@H](NC(=O)[C@@H](N)CS)C(C)C)C(=O)O`, the Activity [1] was “inactive”, the Activity [2] was “inactive” and the Activity [3] was “inactive”. The IC50 [4] was 2.5 µM, the Activity [5] was “inactive” and the Activity [6] was “inactive”. The Activity [7] was “inactive” and the Activity [8] was “inactive”.

With `CSCC[C@H](NC(=O)[C@H]1CC2CCCCC2N1C(=O)[C@@H](NC(=O)[C@@H](N)CS)C(C)C)C(=O)O` (stereo not given in full) the Activity [1] was “inactive”, the Activity [2] was “inactive” and the Activity [3] was “inactive”. The IC50 [4] was 1 µM, the Activity [5] was “inactive” and the Activity [6] was “inactive”. For the same compound, the Activity [7] was “inactive” and the Activity [8] was “inactive”.

In the case of `COC(=O)[C@H](CCSC)NC(=O)[C@@H](Cc1ccc(O)c(C)c1C)NC(=O)[C@@H](NC(=O)[C@@H](N)CS)C(C)C`, the Activity [1] is reported as “inactive”, the Activity [2] is reported as “inactive” and the Activity [3] is reported as “inactive”. The IC50 [4] was 70.5 µM, the Activity [5] was “inactive” and the Activity [6] was “inactive”. For the same compound, the Activity [7] was “inactive” and the Activity [8] was “inactive”.

In the case of `CSCC[C@H](NC(=O)[C@H](Cc1ccc(O)c(C)c1C)NC(=O)[C@@H](NC(=O)[C@@H](N)CS)C(C)C)C(=O)O`, the Activity [1] is reported as “inactive”, the Activity [2] is reported as “inactive” and the Activity [3] is reported as “inactive”. The IC50 [4] was 0.1 µM, the Activity [5] was “inactive” and the Activity [6] was “inactive”. For the same compound, the Activity [7] was “inactive” and the Activity [8] was “inactive”.

In the case of `CSCC[C@H](NC(=O)[C@H](Cc1ccc(C)cc1C)NC(=O)[C@@H](NC(=O)[C@@H](N)CS)C(C)C)C(=O)O`, the Activity [1] is reported as “inactive”, the Activity [2] is reported as “inactive” and the Activity [3] is reported as “inactive”. For the same compound, the IC50 [4] was 2.2 µM, the Activity [5] was “inactive” and the Activity [6] was “inactive”. The Activity [7] was “inactive” and the Activity [8] was “inactive”.

With `CSCC[C@H](NC(=O)[C@@H](Cc1ccc(C)cc1C)NC(=O)[C@@H](NC(=O)[C@@H](N)CS)C(C)C)C(=O)O` the Activity [1] was “inactive”, the Activity [2] was “inactive” and the Activity [3] was “inactive”. The IC50 [4] was 4.3 µM, the Activity [5] was “inactive” and the Activity [6] was “inactive”. For the same compound, the Activity [7] was “inactive” and the Activity [8] was “inactive”.

In the case of `CSCC[C@H](NC(=O)[C@@H](Cc1ccc(O)c(C)c1C)NC(=O)[C@@H](NC(=O)[C@@H](N)CS)C(C)C)C(=O)O`, the Activity [1] is reported as “inactive”, the Activity [2] is reported as “inactive” and the Activity [3] is reported as “inactive”. For the same compound, the IC50 [4] was 4.3 µM, the Activity [5] was “inactive” and the Activity [6] was “inactive”. For the same compound, the Activity [7] was “inactive” and the Activity [8] was “inactive”.

In the case of `CSCC[C@H](NC(=O)[C@H](Cc1ccc(O)cc1C)NC(=O)[C@@H](NC(=O)[C@@H](N)CS)C(C)C)C(=O)O`, the Activity [1] is reported as “inactive”, the Activity [2] is reported as “inactive” and the Activity [3] is reported as “inactive”. The IC50 [4] was 4.3 µM, the Activity [5] was “inactive” and the Activity [6] was “inactive”. For the same compound, the Activity [7] was “inactive” and the Activity [8] was “inactive”.

From ChEMBL document CHEMBL1138191, “Synthesis, pharmacological evaluation, and molecular modeling studies of novel peptidic CAAX analogues as farnesyl-protein-transferase inhibitors” (J Med Chem, 2006)
